Sampled rows, rich in hits. Any-hit rate of the full collection: about 2.5%.
MC4R ag barr: agonists of human melanocortin 4 receptor (MC4R) beta-arrestin. P32245. hit rate 0.98% among 360,000. AID 540308. activation, % at 8.9 µM. U2OS MC4R beta-arrestin complementation, luminescence; percent of melanotan II response, DMSO zero;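 active means activation above a per-plate cutoff, the mean activation of sample wells on that plate plus 3 SD, cut at about 8% in these data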
Rev-erbA mod: Rev-erb alpha (human) modulation; P20393; Rev-erbα–FITC-DNA binding, fluorescence polarization, 90 min; activity, % at 10 µM; hit rate 0.79% among 370,000; AID 1259318;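 active means activity above about 14%, limit read from the data; passing the limit was not always enough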;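 further: 0% = DMSO wells with 35 nM protein and 100% = DMSO wells with 750 nM protein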
PG9 Ab binder: binds the HIV-1 gp120 antibody PG9 | hit rate 0.43% among 360,000 | AID 624416 | inhibition, % at 6.7 µM | TR-FRET gp120-PG9 antibody binding; in the data active means inhibition above about 8.5%
NTR1 agonist: agonists of human neurotensin receptor NTR1; P30989; NTR1-U2OS beta-arrestin-GFP spot imaging, agonist mode; activation, % at 20 µM; hit rate 0.17% among 330,000; AID 493036;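 active means activation at or above 40% of the spot to cytoplasm intensity ratio, with at least 20 cells analyzed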;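 further: 0% = DMSO without peptide and 100% = 100 nM NTR1 peptide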
Target sequence (P30989 whole entry, looked up): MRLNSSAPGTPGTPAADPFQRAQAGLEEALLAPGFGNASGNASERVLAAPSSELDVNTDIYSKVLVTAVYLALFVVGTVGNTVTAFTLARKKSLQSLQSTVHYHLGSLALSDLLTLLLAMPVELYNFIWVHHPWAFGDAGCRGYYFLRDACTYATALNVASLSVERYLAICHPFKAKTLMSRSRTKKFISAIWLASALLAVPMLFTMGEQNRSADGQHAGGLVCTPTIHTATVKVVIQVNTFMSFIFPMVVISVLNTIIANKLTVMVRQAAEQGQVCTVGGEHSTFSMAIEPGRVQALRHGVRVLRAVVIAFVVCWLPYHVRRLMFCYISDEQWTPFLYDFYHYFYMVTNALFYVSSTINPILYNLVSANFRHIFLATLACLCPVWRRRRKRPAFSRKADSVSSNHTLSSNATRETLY
MC4R antagonist: antagonists of human melanocortin 4 receptor (MC4R). hit rate 0.48% among 360,000. inhibition, % at 6.5 µM. AID 540295. MC4R-expressing cells, MTII-stimulated cAMP, LANCE TR-FRET. P32245;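 active means inhibition above its plate's cutoff, the mean of tested wells on that plate plus 3 SD, cut at about 29% in these data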;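 further: 0% = Melanotan II alone and 100% = Melanotan II plus saturating MCL0020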
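Assay system: U2OS cells stably expressing human melanocortin 4 receptor (MC4R) / Dosing: 6.5 µM / Timing: compound 30 min, challenge 1 h, detection 1 h / Measured by: Eu-cAMP/anti-cAMP TR-FRET, emission 671 nm / Replicates: singlicate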
NR1D1 mod conf: confirmation of modulators of human Rev-erb alpha DNA binding; Rev-erb alpha FITC-DNA binding, fluorescence polarization, 90 min; shares compounds with Rev-erbA mod; activation, % at 25 µM; AID 1259319; hit rate 61% among 3,000;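 active means activation at or above a set limit, or at least 3 SD above the negative control mean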;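 further: 0% = 35 nM protein with DMSO and 100% = 750 nM protein high control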
RORg counter: affects RORgamma DNA binding in a Rev-erb alpha counter-screen; shares compounds with Rev-erbA mod; purified RORgamma protein-FITC-DNA binding, fluorescence polarization; IC50, µM; hit rate 8% among 910;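 active means Compounds whose fitted half-maximal concentration for disrupting protein-DNA binding is below 10 micromolar; the record names Rev-erb in its text, so the target is in doubt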
* hit, by the source's call; i = inactive; x = no result given.

SMILES	MC4R ag barr	Rev-erbA mod	PG9 Ab binder	NTR1 agonist	MC4R antagonist	NR1D1 mod conf	others
COC(=O)[C@]12C[C@H](CC(=O)NCc3ccc(C)o3)C(=O)N(CCc3ccc(OC)c(OC)c3)C1=C[C@H](C(C)C)O[C@@H]2C1CC1	x	1	x	x	x	x
C=CCN1[C@H](CC(C)C)COc2cccc(N3CCSCC3)c2S1(=O)=O	x	2	x	x	x	x
COc1cccc(C2NC(c3cccc(OC)c3O)C(C)C(=O)C2C)c1O (stereo not drawn)	1	3	-2	2	15	x
O=C(c1cccc([N+](=O)[O-])c1)N1CCN(c2cccc(Cl)c2)CC1	0	-1	-3	3	-10	x
COc1cc(-c2nc(-c3ccc(Br)o3)no2)cc(OC)c1OC	-1	27*	-1	-1	2	8
Cc1ccc(C)c(NC(=O)CN(C)C(=O)c2ccc(-c3ccc(Cl)cc3)o2)c1	0	26*	1	4	-5	18*
COc1ccc(CCNC(=O)CSc2nc(N)c(C#N)c(-c3cccs3)c2C#N)cc1OC	-1	37*	0	1	8	23*
CCOC(=O)c1ccc(NC(=O)Nc2cccc(C)n2)cc1	2	-6	-2	2	16	x
CCOC(=O)[C@@H](CCc1ccccc1)N[C@@H](C)C(=O)N1CCC[C@H]1C(=O)O	x	4	x	x	x	x
COc1ccc2oc(C(=O)Nc3ccccn3)c(C)c2c1	-4	-5	-1	0	-13	x
Cc1nn(-c2ccc(F)cc2)c2c1cc(C#N)c1nc3ccccc3n12	-1	60*	-2	2	2	39*
CCOC(=O)c1cnc(SCC(=O)N2CCc3ccccc32)nc1N	-1	49*	0	0	4	7
O=C(CSc1nc2ccccc2nc1N1CCCCC1)N1CCN(S(=O)(=O)c2cc(Cl)ccc2Cl)CC1	x	28*	x	x	x	30*	RORg counter=>40
COc1cccc(-n2nnc3c(=O)n(CC(=O)Nc4ccccc4C)cnc32)c1	0	23*	1	-1	-13	5
Cc1cc(OC(C)C(=O)NCc2cccnc2)c2c(C)c(Cc3ccccc3)c(=O)oc2c1 (stereo not drawn)	2	107*	-3	5	14	104*	RORg counter=>40
COC(=O)C1CN(Cc2cn(Cc3ccc(OC)cc3)nn2)CCS(=O)(=O)N1Cc1ccc(OC)cc1 (stereo not drawn)	x	-1	x	x	x	x
COC(=O)c1cccc(CC2(C)C(=O)Nc3ccc(OC(F)(F)F)cc32)c1 (stereo not drawn)	4	18*	-2	x	-6	15*
Cc1ccc(OCC(=O)O/N=C(\N)c2ccccn2)cc1C	-2	-7	-2	1	-3	x
C=C1C2CCC(C2)C1(C)C (stereo not drawn)	x	-1	x	x	x	x
NNC(=O)c1cc(-c2ccc(O)cc2)nc2ccc(Br)cc12	4	-1	-1	1	10	x
CCCCN1C(=O)/C(=C/C=C2\Oc3ccccc3N2CC)SC1=S	-2	15*	1	x	-1	62*	RORg counter=i
O=C(NN=Cc1ccc(O)cc1)c1cc(-c2ccc(Cl)cc2)n[nH]1	x	5	x	x	x	x
NC(=O)c1c(NC(=O)c2cccnc2)sc2c1CCCC2	3	-8	-1	1	-2	x
Oc1ccc(N=Nc2ccccc2C(F)(F)F)c2cccnc12	-4	23*	-3	6	-1	5
COc1ccc(NC(=O)c2cc3nc(-c4ccccc4)cc(-c4ccccc4)n3n2)c(OC)c1	0	21*	3	1	6	14
SMILES	MC4R ag barr	Rev-erbA mod	PG9 Ab binder	NTR1 agonist	MC4R antagonist	NR1D1 mod conf	others
O=C(CSc1nc2ccccc2c(=O)n1-c1ccc(Cl)cc1)NNC(=S)Nc1ccccc1	x	2	x	x	x	x
Cc1nn(C)c(C)c1NC(=O)CSc1nc(Cc2ccccc2)nc2c1cnn2-c1ccccc1	0	181*	-1	0	1	76*
COC(=O)CSc1nnc(-c2ccc(NS(=O)(=O)c3ccc(Cl)s3)cc2)o1	x	1	x	x	x	x
CN(C)c1ccc(P(=O)(Nc2ccccc2)N2CCOCC2)c(NC(=O)c2cccs2)c1 (stereo not drawn)	-2	42*	-2	0	8	19*
O=C(NCc1cccs1)C1CCC(CNS(=O)(=O)c2cccc3cccnc23)CC1 (stereo not drawn)	x	2	x	x	x	x
Cc1cc2oc(=O)cc(COC(=O)c3n[nH]c4ccccc34)c2cc1C	2	23*	5	4	-2	-1
O=C(Nc1nc(-c2ccccc2)c(C(=O)c2ccccc2)s1)c1ccc(S(=O)(=O)N2CCCCC2)cc1	-2	23*	0	3	4	85*	RORg counter=i
CC(=O)Nc1ccc(-c2cc(-c3ccc(NC(C)=O)cc3)nc(-c3ccccc3)n2)cc1	1	41*	-2	1	12	24*
CCCN1C(=O)/C(=C/C=C2\N(CC)c3ccccc3C2(C)C)SC1=S	-3	47*	0	-3	1	43*
CCCC[C@H](CCCc1ccc(F)cc1)CCC(=O)N(c1ccccc1)c1ccccc1	x	-2	x	x	x	x
CCn1c2ccccc2c2cc(NC(=O)COC(=O)c3cccc(F)c3F)ccc21	x	16	x	x	x	x
COC(=O)c1sc(NC(=O)c2ccco2)c(C#N)c1C	-1	-1	0	1	6	x
CNC12CCc3cc(OC)c(OC)c(c31)-c1cc3c(cc1C2)OCO3 (stereo not drawn)	x	6	-4	x	x	x
CC(C)Cc1nnc(NC(=O)c2cc3c(s2)CCC3)s1	0	1	1	1	2	x
O=C(Cn1nnc(-c2ccncc2)n1)Nc1ccc(Cl)cc1	x	-3	x	x	x	x
CC[C@H]1CN2CCc3cc(OC)c(OC)cc3C2C[C@@H]1CC1NCCc2cc(OC)c(OC)cc21 (stereo partly drawn)	x	3	x	x	x	x
COc1ccccc1NC(=O)CSc1nc(N)c(C#N)cc1C#N	-4	73*	-1	1	-2	65*	RORg counter=>40
CCOc1ccc(C(=O)Nc2ccc(C(F)(F)F)n(C)c2=O)cc1	0	35*	-2	0	16	8
Cc1ccc(C(=O)NNc2c3ccccc3nc3ccccc23)cc1	-2	-4	-5	16	-13	x
COc1cc(C(C)=O)ccc1Oc1ncnc2c1cnn2-c1ccc(F)cc1	-3	25*	0	2	8	14
COc1ccc(OC)c(C2NC(=O)c3sc(=S)n(-c4ccccc4)c3N2)c1 (stereo not drawn)	-1	39*	0	8	9	15
COc1ccc2c(c1)oc(=O)c1ccccc12	1	2	1	2	-3	x
O=C(CCc1nc2sc3c(c2c(=O)[nH]1)CCCC3)NCCc1ccccc1	-1	-1	-1	1	1	x

Compound activity (PubChem BioAssay)
